MDM2 E3 inh = MDM2-luciferase reporter signal enhancers, primary screen, MDM2 E3 ligase inhibitor project, cell-based, luminescence, 1536-well | E3 ubiquitin-protein ligase Mdm2 (Homo sapiens), Q00987 | cell-based MDM2 ubiquitination luciferase reporter, 2 h; 0 = plate control, 100 = twice control, blank-subtracted | signal enhancement, % at 5 µM | actives 0.11% (n = 210,000) | AID 1230, 2008;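 active = signal enhancement of 30% or more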;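 note: luminescence tracks abundance of the self-degrading MDM2-luciferase fusion protein; higher signal means inhibition of MDM2 E3 ligase activity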
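Timing – 2 h compound exposure at 37 °C · Assay system – mammalian cells stably expressing self-ubiquitinating, self-degrading MDM2 E3–luciferase fusion · Amount – 2000 cells seeded into each well · Measure – % luminescence enhancement versus blank-corrected plate control mean · Measured by – SteadyLite luminescence, 15 min reagent step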
Beta2AR agonist = beta2AR agonists driving receptor internalization, primary screen, cell-based, FAP fluorogen, flow cytometry. actives 0.43% (n = 340,000). AID 504454, 2011. Am2.2-beta2AR cells. response, % (no concentration beside the values);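 active = response above a set limit, near 3 SD of response in nonfluorescent compounds, cut at about 42% in these data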
Target sequence (P07550 whole entry, looked up): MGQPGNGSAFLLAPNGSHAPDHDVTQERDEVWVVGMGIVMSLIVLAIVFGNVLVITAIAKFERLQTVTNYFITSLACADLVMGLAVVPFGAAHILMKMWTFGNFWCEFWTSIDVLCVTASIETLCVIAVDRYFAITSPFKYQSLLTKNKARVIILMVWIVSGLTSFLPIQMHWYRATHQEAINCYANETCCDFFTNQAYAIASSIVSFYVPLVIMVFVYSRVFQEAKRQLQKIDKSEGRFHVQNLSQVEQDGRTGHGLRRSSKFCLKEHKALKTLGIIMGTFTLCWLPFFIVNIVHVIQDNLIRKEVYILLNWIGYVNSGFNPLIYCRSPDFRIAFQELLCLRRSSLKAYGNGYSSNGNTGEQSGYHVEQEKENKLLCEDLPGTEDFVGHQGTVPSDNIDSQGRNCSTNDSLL
Mdm2-MdmX inh = inhibitors of human Mdm2-MdmX association, primary screen, cell-based, luminescence, split luciferase, SaOS-2, uHTS; Protein Mdm4 (Homo sapiens) + E3 ubiquitin-protein ligase Mdm2 (Homo sapiens), …; SaOS-2 split-luciferase Mdm2/MdmX complementation; inhibition, % at 8 µM; actives 3% (n = 330,000);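 active = inhibition of at least 50% at 8 µM in the primary screen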
UPR CHOP act = activators of apoptotic CHOP UPR arm, primary screen, cell-based, CHO-CHOP luciferase reporter, luminescence, uHTS; UPR activation; percent of tunicamycin response over DMSO baseline; activation, % at 10 µM; actives 0.34% (n = 330,000); AID 449763, 2010;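 active = at 10 µM dose, activation of 40% or more, normalized to positive control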;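 note: 100% = tunicamycin at 10 µg/mL and 0% = DMSO alone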
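System: CHO-CHOP luciferase reporter cell line; amount: 500 cells/well; buffer or medium: F12 medium containing 10% fetal bovine serum; incubation: 6 h compound exposure at 37 °C after overnight seeding; measured by: luciferase luminescence after 10 min with Steady-Glo reagent; evaluation: % reporter activation, DMSO baseline versus tunicamycin full activation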
XBP1 UPR activ = activators of adaptive XBP1 UPR arm, primary screen, cell-based, CHO-XBP1 luciferase reporter, luminescence, uHTS; activation, % at 20 µM; AID 463104, 2010; IRE1-XBP1 UPR activation; percent of tunicamycin response, DMSO as zero; actives 0.33% (n = 330,000);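 active = versus positive control, 20 µM dose yields 30% or more activation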;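 note: 100% = tunicamycin at 10 µg/mL and 0% = DMSO only wells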
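Assay system: IRE1-XBP1 luciferase reporter CHO line. Input: 1000 cells/well. Buffer or medium: F12 with 10% serum. Doses: 20 µM, 1% DMSO. Times: overnight seeding at 37 °C, 6 h compound treatment at 37 °C. Technique: Steady-Glo luciferase glow luminescence, 10 min after reagent addition.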
Dynein cargo inh = inhibitors of GR-EGFP nuclear translocation, primary screen, dynein cargo transport inhibitor project, imaging, high-content, 3617.4 mouse cells. actives 0.47% (n = 220,000). z-score, hits read low. test concentration mostly 20 µM; stimulated with dexamethasone, 1 µM; hits give low values. AID 1381, 2008;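 active = plate z-score of nuclear minus cytoplasmic receptor signal below a set negative limit, without overly bright fluorescence or cell loss, cut at about -3.5 in these data, passing the limit was not always enough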;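 note: z-score of nuclear minus cytoplasmic ring GR-EGFP intensity difference per well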
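Buffer or medium: tet-free, stripped-serum medium; reagent: dexamethasone at 1.0 µM final, 30 min; incubation: 48 h induction, 1 h compound, 30 min dex at 37 °C; measured by: formaldehyde fixation, Hoechst nuclear stain, 10x automated fluorescence imaging; read-out: nuclear-to-cytoplasmic GR-EGFP distribution per well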
B2AR ag CP1 = beta2AR agonists via receptor internalization, confirmation, cell-based, FAP fluorogen, flow cytometry, single point, cherry pick 1; shares compounds with Beta2AR agonist; Am2.2-beta2AR cells, FAP surface receptor; hits give low values; percent response (surface receptor), % at 10 µM; actives 25% (n = 1,100);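 active = surface receptor percent response at or below 58%, roughly 3 SD from nonfluorescent compounds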
B2AR FAP counter = flagged in Am2.2 fluorescence counterscreen for beta-2AR agonists; shares compounds with Beta2AR agonist; AID 588765; 1,100 tested, under 10 active; calls only at 10 µM; Am2.2 cells, FAP fluorogen flow cytometry; hits give low values;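 active = percent response below a set limit in fluorescence channel 1 and below 50% in channel 8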
Active calls of the source: *. Sampled rows, rich in hits. Any-hit rate of the full collection: about 3.7%.

What do the screens show for `Cc1ccc(OCc2cc(C(=O)NC3CCc4ccccc43)no2)cn1` (stereo unspecified)?
Beta2AR agonist: -3; Mdm2-MdmX inh: 25; UPR CHOP act: -1; XBP1 UPR activ: -9; B2AR ag CP1: 122; B2AR FAP counter: inactive

What do the screens show for `O=C(COc1ccc(S(=O)(=O)N2CCOCC2)cc1)Nc1ccccc1Cl`?
Beta2AR agonist: 1; Mdm2-MdmX inh: 5; UPR CHOP act: 0; XBP1 UPR activ: 5; B2AR ag CP1: 117; B2AR FAP counter: inactive

Results for O=C(CCC1CCCNC1)c1ccccc1 (stereo unspecified) ?
Mdm2-MdmX inh: 10; UPR CHOP act: 5; XBP1 UPR activ: -1

Results for Cc1ccc(O)c(NC(=O)c2cccc(NC(=O)c3ccco3)c2)c1 ?
MDM2 E3 inh: -23; Beta2AR agonist: 85*; Mdm2-MdmX inh: 6; UPR CHOP act: 1; XBP1 UPR activ: 2; Dynein cargo inh: 0.85; B2AR ag CP1: 19*; B2AR FAP counter: inactive

Results for Cc1nnc(NC(=O)c2nn(CC(C)C)c(=O)c3ccccc23)s1 ?
MDM2 E3 inh: -6; Beta2AR agonist: -8; Mdm2-MdmX inh: 6; UPR CHOP act: 1; XBP1 UPR activ: 6; Dynein cargo inh: -0.11

How did CC(C)NC(=O)c1sc2nc(-c3cccs3)cc(-c3cccs3)c2c1N do in these assays?
MDM2 E3 inh: 1; Mdm2-MdmX inh: 15; UPR CHOP act: 1; XBP1 UPR activ: -2; Dynein cargo inh: 0.22

How did Cc1cccc(/C(N)=N/OC(=O)c2ccc(Cl)cc2Cl)c1 do in these assays?
MDM2 E3 inh: -54; Beta2AR agonist: 5; Mdm2-MdmX inh: -60; UPR CHOP act: 1; XBP1 UPR activ: -3; Dynein cargo inh: -1

How did COc1ccc(-c2nn(C)c3sc(C(=O)NCc4ccco4)cc23)cc1OC do in these assays?
MDM2 E3 inh: -8; Beta2AR agonist: 8; Mdm2-MdmX inh: 0; UPR CHOP act: 1; XBP1 UPR activ: -1; Dynein cargo inh: 0.21

How did CSc1nc(SCCO)c2sc3nc(-c4ccco4)c4c(c3c2n1)CC(C)(C)OC4 do in these assays?
MDM2 E3 inh: -40; Beta2AR agonist: 100*; Dynein cargo inh: -1.1; B2AR ag CP1: 6.5*; B2AR FAP counter: inactive

Results for CCOC(=O)c1ccc(N2C(=O)c3n[nH]c(-c4ccco4)c3C2c2cccc([N+](=O)[O-])c2)cc1 (stereo unspecified) ?
MDM2 E3 inh: -10; Beta2AR agonist: 85*; Mdm2-MdmX inh: 2; UPR CHOP act: 2; XBP1 UPR activ: 1; Dynein cargo inh: -0.91; B2AR ag CP1: 23*; B2AR FAP counter: inactive

Results for Cc1ccc(OCCn2c(=S)[nH]c3ccccc32)c(C(C)C)c1 ?
Beta2AR agonist: 69*; Mdm2-MdmX inh: 8; UPR CHOP act: -3; XBP1 UPR activ: -4; B2AR ag CP1: 106; B2AR FAP counter: inactive

Results for COc1ccc(CNC(=O)CN(C(=O)c2snc(C(N)=O)c2N)c2ccc(F)cc2)cc1 ?
Beta2AR agonist: 47*; Mdm2-MdmX inh: -1; UPR CHOP act: 0; XBP1 UPR activ: 0; B2AR ag CP1: 87; B2AR FAP counter: inactive

Results for Cc1cc(-c2ccccc2)nc(SCC(=O)N2CCCC2)n1 ?
MDM2 E3 inh: -4; Beta2AR agonist: -19; Mdm2-MdmX inh: 12; UPR CHOP act: -2; XBP1 UPR activ: -3; Dynein cargo inh: 0.35; B2AR ag CP1: 115; B2AR FAP counter: inactive

Results for Cc1ccc(NS(=O)(=O)c2cc(NC(=O)c3ccc4c(c3)NC(=O)CS4)ccc2C)c(C)c1 ?
MDM2 E3 inh: -12; Beta2AR agonist: 26; Mdm2-MdmX inh: 36; UPR CHOP act: -2; XBP1 UPR activ: 2; Dynein cargo inh: -0.089

How did COC(=O)c1ccc(CNC(=O)c2cc(COc3cncc(Cl)c3)on2)cc1 do in these assays?
Beta2AR agonist: -2; Mdm2-MdmX inh: 37; UPR CHOP act: 3; XBP1 UPR activ: -3; B2AR ag CP1: 115; B2AR FAP counter: inactive

Results for CC(=O)Nc1ccc(C(=O)CSc2nnnn2C2CCCC2)cc1 ?
MDM2 E3 inh: -15; Beta2AR agonist: 7; Mdm2-MdmX inh: -3; UPR CHOP act: 1; XBP1 UPR activ: 3; Dynein cargo inh: -0.31

Results for CC(C)(C)c1nnc(NC(=O)c2ccc3c(c2)OCO3)s1 ?
Beta2AR agonist: -16; Mdm2-MdmX inh: -61; UPR CHOP act: 3; XBP1 UPR activ: 3

How did CCOc1c(Cl)cc(CNCC(O)c2ccccc2)cc1OC (stereo unspecified) do in these assays?
MDM2 E3 inh: -4; Beta2AR agonist: 11; Mdm2-MdmX inh: 11; UPR CHOP act: -1; XBP1 UPR activ: 1; Dynein cargo inh: 0.36; B2AR ag CP1: 117; B2AR FAP counter: inactive

How did CSc1ccc(C(=O)NC2CCSc3ccccc32)cc1 (stereo unspecified) do in these assays?
Beta2AR agonist: 7; Mdm2-MdmX inh: -11; UPR CHOP act: 0; XBP1 UPR activ: 3

How did [O-][n+]1ccccc1/C=C/c1ccccc1 do in these assays?
Beta2AR agonist: -5; Mdm2-MdmX inh: -17; UPR CHOP act: 1; XBP1 UPR activ: 1

How did CCN(C(=O)COC(=O)c1cc(S(=O)(=O)N(C)C)ccc1Cl)C1CCS(=O)(=O)C1 (stereo unspecified) do in these assays?
Beta2AR agonist: -1; Mdm2-MdmX inh: 0; UPR CHOP act: 0; XBP1 UPR activ: 2

Source: PubChem BioAssay
